# Bioassay records: PubChem, several laboratories
# Cav3 T inh: inhibitors of human Cav3.2 T-type calcium channel; O95180; Cav3.2-expressing cells, Fluo-4 calcium fluorescence FDSS; hits give low values; B-score at 10 µM; hit rate 4% among 100,000;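 active means single-dose well whose peak fluorescence ratio is a statistical outlier from its plate by either plate-standardised score or position-corrected B-score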
# PostGolgi yeast: growth inhibition of a yeast mutant, post-Golgi transport screen; hit rate 0.9% among 98,000; inhibition, % at 10 µM; post-Golgi transport phenotypic cell assay;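 further: yeast cells grown in 1536-well plates; yeast grown about 18 h at 30C before absorbance read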
# Pyk2 oligo antag: Pyk2 (human) oligomerization antagonism; Q14289; Q293 cells, Pyk2 FERM NanoBiT luminescence; hits give low values; z-score (the deposit names both 25 µM and 10 µM); hit rate 0.83% among 99,000;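 active means Z-score of -3 or lower, scaled per plate to the spread of control and sample wells; inactive means z-score above -3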;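 further: negative z-score means lost luminescence so less FERM oligomerization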
# Target sequence (Q14289 whole entry, looked up): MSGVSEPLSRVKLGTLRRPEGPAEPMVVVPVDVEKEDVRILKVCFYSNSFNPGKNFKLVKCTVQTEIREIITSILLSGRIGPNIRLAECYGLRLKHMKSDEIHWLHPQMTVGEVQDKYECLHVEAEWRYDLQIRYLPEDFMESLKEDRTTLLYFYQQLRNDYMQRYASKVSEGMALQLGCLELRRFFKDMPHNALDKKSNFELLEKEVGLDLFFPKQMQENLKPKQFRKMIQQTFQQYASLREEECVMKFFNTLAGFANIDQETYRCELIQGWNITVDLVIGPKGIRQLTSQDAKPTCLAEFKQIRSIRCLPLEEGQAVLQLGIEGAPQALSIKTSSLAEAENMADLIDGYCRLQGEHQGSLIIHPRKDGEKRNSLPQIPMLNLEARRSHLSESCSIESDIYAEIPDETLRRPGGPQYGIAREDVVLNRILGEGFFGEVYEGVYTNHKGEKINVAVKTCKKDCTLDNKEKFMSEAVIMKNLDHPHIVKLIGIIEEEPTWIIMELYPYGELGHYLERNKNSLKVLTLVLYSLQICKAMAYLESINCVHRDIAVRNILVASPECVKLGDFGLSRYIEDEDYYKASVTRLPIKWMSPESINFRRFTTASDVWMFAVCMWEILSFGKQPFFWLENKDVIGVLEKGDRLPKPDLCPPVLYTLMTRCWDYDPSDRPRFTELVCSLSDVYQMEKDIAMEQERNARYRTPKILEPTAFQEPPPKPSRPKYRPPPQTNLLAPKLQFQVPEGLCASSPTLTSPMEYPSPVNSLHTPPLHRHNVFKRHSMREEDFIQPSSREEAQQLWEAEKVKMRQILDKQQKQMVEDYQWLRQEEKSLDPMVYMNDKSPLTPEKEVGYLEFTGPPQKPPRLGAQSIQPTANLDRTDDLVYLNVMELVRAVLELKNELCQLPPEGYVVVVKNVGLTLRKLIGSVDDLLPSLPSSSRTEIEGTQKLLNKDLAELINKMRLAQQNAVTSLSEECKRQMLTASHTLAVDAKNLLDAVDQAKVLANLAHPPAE
# PostGolgi ctrl: yeast control strain growth, post-Golgi counter-screen | efflux-deficient yeast background strain, growth absorbance A615, 16 h | inhibition, % at 10 µM | hit rate 5% among 98,000
# tolC growth inh: blocks growth of E. coli BW25113 tolC mutant | hit rate 2.2% among 65,000 | OD615 | growth inhibition, % at 10 µM (by protocol);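 active means growth inhibition at or above a cutoff equal to the mean over every tested compound plus 3 SD, cut at about 60% in these data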;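 further: growth measured after 20 h incubation at 37 °C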
#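 System: E. coli ΔtolC::kan strain BW25113; Buffer or medium: LB broth supplemented with 50 µg/mL kanamycin; Compound: 10 µM final, single dose; Incubation: bacterial growth with compound for 20 h at 37 °C; Signal: A615 absorbance measurement; Evaluation: growth inhibition in percent.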
# Ecoli WT expand: growth inhibitors of E. coli BW25113 wild type; growth inhibition, % at 100 µM; hit rate 0.15% among 98,000; OD600 absorbance; AID 710;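 active means growth inhibition above about 50% at one test dose, limit read from the data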;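 further: growth measured after 20 h incubation at 37 °C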
# * marks the source's active call; other numbers are inactive results; · = no result shown. Only some compounds are listed: those with a hit (about 8.7% of all), similar ones and a draw of the others. Unless noted, no stated cut-off is given here; in the data, active means inhibition above about 30%; inactive means the rest.
SMILES,Cav3 T inh,PostGolgi yeast,Pyk2 oligo antag,PostGolgi ctrl,tolC growth inh,Ecoli WT expand
O=C(O)C1C2C=CC3(CN(Cc4ccncc4)C(=O)C13)O2 (stereo not drawn),-0.24,-2,2.7,0,-13,-11
Brc1ccc(OCc2ccccc2)c(CNCc2ccncc2)c1,0.17,101*,-2.7,95*,·,13
O=C(c1nn(Cc2ccccc2)c(=O)c2ccccc12)N1CCN(C/C=C/c2ccccc2)CC1,-6.7*,-1,-0.91,6,·,-1
Clc1ccccc1CNc1ncnc2nc[nH]c12,-1.1,7,·,16,-3,13
Cc1ccc(-c2nnn(CC(=O)N(c3ccccc3F)C(C(=O)NCC3CCCO3)c3c[nH]c4ccccc34)n2)cc1 (stereo not drawn),-7.1*,-2,-1.7,11,·,-2
CCc1c(O)nc(SCc2ccccc2)n(C(C)CC)c1=O (stereo not drawn),0.48,-6,0.28,26,70*,8
O=C(Nc1nc(-c2ccc(S(=O)(=O)N3CCOCC3)cc2)cs1)c1ccccc1,·,-12,·,-5,·,5
Cc1cccc(C2Nc3ccccc3C(=O)N2c2ccccc2)n1 (stereo not drawn),-0.53,30*,-0.57,7,-3,2
COCCNCC(=O)C12CC3CC(CC(C3)C1)C2,0.83,-7,0.84,3,-9,-9
O=[N+]([O-])c1ccc(Nc2ccc3ccccc3c2)nc1,-0.26,27,-2.1,2,·,-9
NS(=O)(=O)c1ccc(Cc2ncc(C(F)(F)F)cc2Cl)s1,-0.33,9,-0.18,11,·,10
Cc1cc(C)n2nc(C(=O)Nc3cccnc3)nc2n1,0.86,3,0.21,-6,-10,1
CCOP(=O)(c1ccccc1)c1nc(-c2ccccc2Cl)oc1N1CCCCC1 (stereo not drawn),-11*,·,-1.5,·,·,·
C=CCNC(=S)NNC(=O)c1ccc(OCCC)cc1,0.3,·,-0.68,·,·,·
O=C(CN1CCN(c2ccccn2)CC1)Nc1ccccc1,0.94,-4,-0.41,3,·,1
Cc1ccc(C(=O)c2c(NC(=O)c3cccnc3)sc3c2CCCC3)cc1,-2.9,-10,-1.7,33*,·,-16
CCOc1ccc(C(CCc2ccccc2)NC(=O)c2ccccc2)cc1OCC (stereo not drawn),-5.1*,-1,-1.6,-3,·,3
O=C(c1cccs1)N(Cc1nc2sc3c(c2c(=O)[nH]1)CCCC3)C1CCCC1,-1.9,9,-1.1,11,90*,-9
CC(NC(=O)c1ccco1)c1ccc2c(c1)OCCO2 (stereo not drawn),1.2,5,0.09,12,-12,3
COC(=O)c1sccc1NC(=O)CSc1ccccc1NS(=O)(=O)c1ccc(F)cc1,-5.6*,7,-1.2,11,·,-10
CCN1C(=O)C(CC(=O)Nc2ccc(Br)cc2)N(CCCc2ccccc2)C1=S (stereo not drawn),-4.5*,23,1.1,22,·,-18
O=c1oc2ccccc2cc1NCc1ccccc1O,-5.2*,1,·,11,25,12
COc1ccc(NC(=O)C(c2ccccc2)N(C)C(=O)c2cnccn2)cc1 (stereo not drawn),-4.2*,27,-0.66,-1,-6,8
Cc1c(NC(=O)CSc2nnc(-c3cccc(Cl)c3)o2)c(=O)n(-c2ccccc2)n1C,·,1,-0.2,4,-10,5
CC1CCCCC1NC(=O)CSc1nnc(-c2ccccc2)n1N (stereo not drawn),0.22,1,2.1,-8,3,4
O=C(CSc1nnc(-c2ccco2)n1Cc1ccccc1)c1ccc(F)cc1,-1.4,-4,-0.63,32*,15,-1
Clc1ccc(Oc2nnnn2-c2ccccc2)cc1,-2.4,-3,-1.1,11,·,1
N#CC(C(=O)NCc1ccccc1)c1nc2ccccc2nc1N1CCCC1 (stereo not drawn),-6*,-2,0.39,-6,-8,-13
Cc1csc(Sc2nc3c(c(=O)[nH]c(=O)n3C)n2CCCc2ccccc2)n1,-0.058,-1,0.61,45*,0,-14
O=C(Nc1ccccc1Cl)C1CCN(Cc2cnn(-c3ccccc3)c2-n2cccc2)CC1,-8.3*,10,-0.8,1,·,-7
